Measurements reported in PubChem BioAssay.
Results filed as inconclusive are left out.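 How the source made its calls, unless noted: active means RAM network inhibition above 8.4% in each of two replicates, 3 SD over the compound average; inconclusive means above 8.4% inhibition in only one replicate; inactive means 8.4% inhibition or less in each replicate.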

Tests used:
[1] = OD615 S. cerevisiae growth inhibition, permissive medium, pilot counter-assay, permissive growth control for S. cerevisiae lifespan shortening project (AID 705;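 active means growth inhibition above 25% in both replicates, a cutoff set 3 SD above the mean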); conditions: OD615, 24 h, at 10 µM, stronger effect = higher value
Outline: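 Test system: Saccharomyces cerevisiae strain carrying genetically modified DeaD replicative-lifespan system; buffer or medium: SC raffinose/galactose permissive medium; dosing: one dose 10 µM, DMSO 0.25% final; times: 24 h exposure, 30 °C; measured by: OD at 615 nm; read-out basis: growth inhibition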

[2] = Restrictive medium S. cerevisiae growth inhibition, OD615, pilot screen of yeast lifespan reduction project, restrictive growth control (AID 706;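 active means growth inhibition above a set limit, 3 SD over mean compound inhibition, in both replicates, cut at about 43% in these data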;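 further: modified DeaD lifespan yeast strain shifted to restrictive glucose medium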); conditions: OD615, 48 h, at 10 µM, stronger effect = higher value
Outline: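 material = engineered S. cerevisiae DeaD strain | buffer or medium = glucose-based CSMM-D restrictive medium | dosing = one concentration, 10 µM final, 0.25% DMSO | schedule = 4 h pre-growth plus 48 h compound exposure, 30 °C | detection = OD615 absorbance reading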

[3] = viability gain of MRP-1-high H69AR cells under doxorubicin, pilot screen, MRP-1 activator project, CellTiter-Glo, duplicate (AID 807;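 active means viability increase at or above a cutoff of the median across tested compounds plus 3 SD, cut at about 8.5% in these data, passing the limit was not always enough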;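 further: compound pretreatment 18-22 h then 72 h combined with doxorubicin; 0% = doxorubicin alone and 100% = vehicle without doxorubicin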); conditions: H69AR viability with doxorubicin, CellTiter-Glo luminescence; at 10 µM; stronger effect = higher value
[4] = growth suppression of beta-catenin knockout HCT116, pilot screen, human colon tumor cells (AID 823;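 active means cell viability at or below a set limit in both duplicate runs, the limit being the all-compound median minus 4 SD, cut at about 23% in these data, passing the limit was not always enough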;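 further: 0% = wells killed by 20 µM Hyamine and 100% = untreated DMSO cell wells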); conditions: CellTiter-Glo, 60 h, at 10 µM, stronger effect = lower value
[5] = growth suppression of PTEN-deleted HCT116, pilot screen, cell-based, HCT116 clonal line, CellTiter-Glo (AID 824;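 active means viability at or below 27.92% in each of two runs, the all-compound median minus 4 SD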;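 further: 0% = 20 µM Hyamine control and 100% = vehicle cell control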); conditions: 60 h, at 10 µM, stronger effect = lower value
[6] = inhibitors of the yeast RAM network, pilot screen, dse1pr::URA3 reporter, 5-FOA selection (AID 869;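 active means inhibition over a set limit, the all-compound mean plus 3 SD, in both replicate runs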;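 further: 0% = DMSO wells with no growth and 100% = 10 µM 1-NA-PP1 with full growth; RAM network block rescues cells from 5-FOA so hits raise OD615 growth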); conditions: S. cerevisiae dse1pr::URA3 5-FOA growth, OD615, 2 d; at 10 µM; stronger effect = higher value; strain carries analog-sensitive mutant Cbk1 kinase
[7] = RAM signaling pathway blockade in yeast – S. cerevisiae, Pdr1DBD-CYC8 efflux-inhibited sensitized strain, primary screen (AID 1298);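 further: 0% = DMSO untreated cells without growth and 100% = 10 µM 1-NA-PP1 full growth; higher means more yeast growth rescued from 5-FOA killing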; conditions: S. cerevisiae cbk1-as DSE1-URA3 strain, 5-FOA growth OD615, 2 d; at 50 µM; stronger effect = higher value

COc1ccc(OC)c(NC(=O)CSc2nnc(Cn3c(=O)sc4ccccc43)n2C)c1
inactive: growth inhibition [1] -10.2% | growth inhibition [2] -1.53% | viability increase [3] -2.91% | viability [4] 94.3% | viability [5] 86.5% | inhibition [6] 2.36% | RAM network inhibition [7] 3.22%

Cc1cc(NC(=O)C2CC(c3ccc(F)cc3)=NO2)n(-c2ccccc2)n1 (stereo unspecified)
inactive: growth inhibition [1] -12.7% | growth inhibition [2] 2.08% | viability increase [3] 0.96% | viability [4] 97.1% | viability [5] 95.7% | inhibition [6] 1.16% | RAM network inhibition [7] -1.56%

CN(C)c1nc(Oc2ccc(/C=N/O)cc2)nc(N(C)C)n1
inactive: growth inhibition [1] -9.5% | growth inhibition [2] 4.05% | viability increase [3] -2.72% | viability [4] 101% | viability [5] 85.1% | inhibition [6] 1.58% | RAM network inhibition [7] 2.8%

O=c1c2ccccc2c2ccccc2c(=O)n1CC1CCCO1 (stereo unspecified)
inactive: growth inhibition [1] 2.77% | growth inhibition [2] 0.685% | viability increase [3] -2.2% | viability [4] 101% | viability [5] 89.6% | inhibition [6] 0.305% | RAM network inhibition [7] 12.7%

CCCCCn1c(CCCNC(=O)CC)nc2ccccc21
inactive: growth inhibition [1] -8.6% | growth inhibition [2] -0.63% | viability increase [3] -2.94% | viability [4] 89% | viability [5] 97.6% | inhibition [6] 0.405% | RAM network inhibition [7] 2.13%

COc1cccc(NC=C2C(=O)OC3(CCCCC3)OC2=O)c1
inactive: growth inhibition [1] -8.74% | growth inhibition [2] 5.97% | viability increase [3] -1.85% | viability [4] 95.1% | viability [5] 104% | inhibition [6] 2.04% | RAM network inhibition [7] 5.16%

O=C(CSc1nc2ncccc2[nH]1)NCc1ccccc1
inactive: growth inhibition [1] 0.36% | growth inhibition [2] 13.3% | viability increase [3] -0.06% | viability [4] 101% | viability [5] 86.9% | inhibition [6] 3.13% | RAM network inhibition [7] 3.93%

O=C(Nc1sc2c(c1C(=O)O)CCCC2)c1cccs1
inactive: growth inhibition [1] 5.62% | growth inhibition [2] 15.9% | viability increase [3] -1.03% | viability [4] 79.5% | viability [5] 57% | inhibition [6] -1.22% | RAM network inhibition [7] -2.15%

O=C(OCN1C(=O)c2ccccc2C1=O)c1cccs1
inactive: growth inhibition [1] -2.01% | growth inhibition [2] -11.2% | viability increase [3] -0.64% | viability [4] 94.7% | viability [5] 96.5% | inhibition [6] 1.2% | RAM network inhibition [7] 1.51%

Cc1[nH]c(=O)[nH]c(=O)c1S(=O)(=O)N1CCCC(C(=O)N2CCC(Cc3ccccc3)CC2)C1 (stereo unspecified)
inactive: growth inhibition [1] -7.81% | growth inhibition [2] -8.27% | viability increase [3] 0.94% | viability [4] 100% | viability [5] 101% | inhibition [6] 0.385% | RAM network inhibition [7] 3.66%

CC(C)CCN(C)C1CCN(C(=O)Nc2c(F)cccc2F)CC1
inactive: growth inhibition [1] 0.53% | growth inhibition [2] -12.6% | viability increase [3] -3.34% | viability [4] 90.6% | viability [5] 91.7% | inhibition [6] 1.56% | RAM network inhibition [7] 0.26%

COCCNC(=O)CN1C(=O)CSc2cc(S(=O)(=O)N3CCCCCC3)ccc21
inactive: growth inhibition [1] -5.04% | growth inhibition [2] -4.12% | viability increase [3] -1.52% | viability [4] 98.9% | viability [5] 109% | inhibition [6] 2.73% | RAM network inhibition [7] -0.32%

CC(C)C(=O)N=c1sc2cc(F)cc(F)c2n1C
inactive: growth inhibition [1] -9.84% | growth inhibition [2] -0.65% | viability increase [3] -1.28% | viability [4] 94.1% | viability [5] 99% | inhibition [6] 0.01% | RAM network inhibition [7] 0.96%

O=C(COc1ccccc1)N1CCN(S(=O)(=O)c2cccs2)CC1
inactive: growth inhibition [1] -4.47% | growth inhibition [2] -11% | viability increase [3] -0.82% | viability [4] 94% | viability [5] 85.3% | inhibition [6] 0.6% | RAM network inhibition [7] 7.83%

CC1CCCCN1S(=O)(=O)c1coc(C(N)=O)c1 (stereo unspecified)
inactive: growth inhibition [1] -12.1% | growth inhibition [2] -13.6% | viability increase [3] -2.18% | viability [4] 105% | viability [5] 96.8% | inhibition [6] 3% | RAM network inhibition [7] 0.05%

CCOc1ccc(C(=O)Nc2cc(C)c3c(=O)oc4ccccc4c3n2)cc1
inactive: growth inhibition [1] -0.2% | growth inhibition [2] 9.54% | viability increase [3] -7.84% | viability [4] 65% | viability [5] 40.8% | inhibition [6] 1.54% | RAM network inhibition [7] 1.29%

CCOCCCNC(=O)C(NC(=O)c1cnccn1)c1ccc(OC)cc1 (stereo unspecified)
inactive: growth inhibition [1] -8.29% | growth inhibition [2] -6.63% | viability increase [3] 1.76% | viability [4] 102% | viability [5] 95.7% | inhibition [6] 1.81% | RAM network inhibition [7] 2.15%

CC1CCc2c(sc3ncnc(NCCN4CCOCC4)c23)C1 (stereo unspecified)
inactive: growth inhibition [1] -7.6% | growth inhibition [2] -5.73% | viability increase [3] -6.47% | viability [4] 96.4% | viability [5] 95% | inhibition [6] 1.02% | RAM network inhibition [7] 5.28%
